Measured values: ChEMBL document CHEMBL4184148 (Bioorg Med Chem Lett, 2017)

Assays:
[1] = target: Inhibitor of nuclear factor kappa-B kinase subunit beta (Homo sapiens) (UniProt O14920); test: Binding affinity to wild-type human full length IKK-beta (M1 to S756 residues) expressed in HEK293 cells at 1 uM by Kinomescan method relative to control; assay type: cell-based
Outline: (§1)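 Run as one kinome-wide competition binding panel with each compound at a single fixed concentration. Results were plotted as a kinome-wide selectivity map.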

[2] = target: Serine/threonine-protein kinase 38-like (Homo sapiens) (UniProt Q9Y2H1); test: Binding affinity to wild-type human partial length NDR2 (N34 to E447 residues) expressed in Escherichia coli BL21 at 1 uM by Kinomescan method relative to control
Aurora kinase A = target: T1, Aurora kinase A (Homo sapiens, UniProt O14965); test: Inhibition of recombinant full length His-tagged human Aurora A expressed in baculovirus expression system by Z'LYTE assay
T1 sequence (O14965 whole entry): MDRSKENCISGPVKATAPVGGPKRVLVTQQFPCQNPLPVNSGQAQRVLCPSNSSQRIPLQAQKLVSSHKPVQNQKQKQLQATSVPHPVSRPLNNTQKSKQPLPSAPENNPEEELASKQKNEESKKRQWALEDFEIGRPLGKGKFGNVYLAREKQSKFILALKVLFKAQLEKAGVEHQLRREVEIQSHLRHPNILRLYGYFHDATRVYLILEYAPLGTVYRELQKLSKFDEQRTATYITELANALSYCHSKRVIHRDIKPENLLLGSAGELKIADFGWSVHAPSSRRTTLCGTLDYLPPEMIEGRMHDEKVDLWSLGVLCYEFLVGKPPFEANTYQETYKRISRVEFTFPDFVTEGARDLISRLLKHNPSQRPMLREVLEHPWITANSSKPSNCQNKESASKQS
Outline: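 Z'LYTE biochemical kinase assay with ATP at the Km for each kinase. IC50 determined from the assay and reported ± standard error.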

[3] = target: Tyrosine-protein kinase JAK2 (Homo sapiens) (UniProt O60674); test: Binding affinity to wild-type human partial length JAK2 JH1 catalytic domain (A829 to G1132 residues) expressed in HEK293 cells at 1 uM by Kinomescan method relative to control; assay type: cell-based
[4] = target: Interleukin-1 receptor-associated kinase 4 (Homo sapiens) (UniProt Q9NWZ3); test: Binding affinity to wild-type human partial length IRAK4 (M1 to S460 residues) expressed in HEK293 cells at 1 uM by Kinomescan method relative to control; assay type: cell-based
[5] = target: Tyrosine-protein kinase Fer (Homo sapiens) (UniProt P16591); test: Binding affinity to wild-type human partial length FER (S542 to T822 residues) expressed in Escherichia coli BL21 at 1 uM by Kinomescan method relative to control
[6] = target: Serine/threonine-protein kinase PAK 5 (Homo sapiens) (UniProt Q9P286); test: Binding affinity to wild-type human partial length PAK7 (Y400 to H719 residues) expressed in Escherichia coli BL21 at 1 uM by Kinomescan method relative to control
[7] = system: eIF-2-alpha kinase GCN2 (Homo sapiens), Q9P2K8 [S808G]; test: Binding affinity to wild-type human partial length GCN2 kinase domain 2 (R585 to T1018 residues) S808G mutant expressed in Escherichia coli BL21 at 1 uM by Kinomescan method relative to control
[8] = target: Fibroblast growth factor receptor 1 (Homo sapiens) (UniProt P11362); test: Binding affinity to wild-type human partial length FGFR1 (P357 to V669 residues) expressed in Escherichia coli BL21 at 1 uM by Kinomescan method relative to control
[9] = target: Serine/threonine-protein kinase tousled-like 1 (Homo sapiens) (UniProt Q9UKI8); test: Binding affinity to wild-type human partial length TLK1 (K447 to A754 residues) expressed in Escherichia coli BL21 at 1 uM by Kinomescan method relative to control
[10] = target: Tyrosine-protein kinase JAK3 (Homo sapiens) (UniProt P52333); test: Binding affinity to wild-type human partial length JAK3 JH1 catalytic domain (I781 to S1124 residues) expressed in HEK293 cells at 1 uM by Kinomescan method relative to control; assay type: cell-based
[11] = target: Serine/threonine-protein kinase DCLK1 (Homo sapiens) (UniProt O15075); test: Binding affinity to wild-type human partial length DCAMKL1 (L270 to A662 residues) expressed in HEK293 cells at 1 uM by Kinomescan method relative to control; assay type: cell-based
[12] = target: Calcium/calmodulin-dependent protein kinase type 1G (Homo sapiens) (UniProt Q96NX5); test: Binding affinity to wild-type human partial length CAMK1G (M1 to A342 residues) expressed in Escherichia coli BL21 at 1 uM by Kinomescan method relative to control
[13] = target: Myosin light chain kinase, smooth muscle (Homo sapiens) (UniProt Q15746); test: Binding affinity to wild-type human full length MYLK (M854 to E1845 residues) expressed in HEK293 cells at 1 uM by Kinomescan method relative to control; assay type: cell-based; outline: as §1
[14] = target: Serine/threonine-protein kinase Chk1 (Homo sapiens) (UniProt O14757); test: Binding affinity to wild-type human partial length CHEK1 (M1 to G289 residues) expressed in Escherichia coli BL21 at 1 uM by Kinomescan method relative to control
HEK293 = test: Binding affinity to wild-type Mycobacterium tuberculosis partial length PKNB (M1 to G279 residues) expressed in HEK293 cells at 1 uM by Kinomescan method relative to control; assay type: cell-based
[15] = target: Dual specificity mitogen-activated protein kinase kinase 7 (Homo sapiens) (UniProt O14733); test: Binding affinity to wild-type human full length MKK7 (M1 to R419 residues) expressed in HEK293 cells at 1 uM by Kinomescan method relative to control; assay type: cell-based; outline: as §1
[16] = target: Mitogen-activated protein kinase kinase kinase kinase 3 (Homo sapiens) (UniProt Q8IVH8); test: Binding affinity to wild-type human partial length MAP4K3 (M1 to D301 residues) expressed in Escherichia coli BL21 at 1 uM by Kinomescan method relative to control
[17] = target: Dual specificity protein kinase CLK1 (Homo sapiens) (UniProt P49759); test: Binding affinity to wild-type human full length CLK1 (M1 to I484 residues) expressed in Escherichia coli BL21 at 1 uM by Kinomescan method relative to control; outline: as §1
[18] = target: Leucine-rich repeat serine/threonine-protein kinase 2 (Homo sapiens, UniProt Q5S007); test: Binding affinity to wild-type human partial length LRRK2 (H970 to E2527 residues) expressed in HEK293 cells at 1 uM by Kinomescan method relative to control; assay type: cell-based
[19] = target: Microtubule-associated serine/threonine-protein kinase 1 (Homo sapiens) (UniProt Q9Y2H9); test: Binding affinity to wild-type human partial length MAST1 (S346 to V730 residues) expressed in HEK293 cells at 1 uM by Kinomescan method relative to control; assay type: cell-based
[20] = target: Dual specificity mitogen-activated protein kinase kinase 3 (Homo sapiens) (UniProt P46734); test: Binding affinity to wild-type human full length MEK3 (M1 to S318 residues) expressed in HEK293 cells at 1 uM by Kinomescan method relative to control; assay type: cell-based; outline: as §1

Chain of Inhibitor of nuclear factor kappa-B kinase subunit beta (Homo sapiens) (O14920 whole entry, the tested form may be a part): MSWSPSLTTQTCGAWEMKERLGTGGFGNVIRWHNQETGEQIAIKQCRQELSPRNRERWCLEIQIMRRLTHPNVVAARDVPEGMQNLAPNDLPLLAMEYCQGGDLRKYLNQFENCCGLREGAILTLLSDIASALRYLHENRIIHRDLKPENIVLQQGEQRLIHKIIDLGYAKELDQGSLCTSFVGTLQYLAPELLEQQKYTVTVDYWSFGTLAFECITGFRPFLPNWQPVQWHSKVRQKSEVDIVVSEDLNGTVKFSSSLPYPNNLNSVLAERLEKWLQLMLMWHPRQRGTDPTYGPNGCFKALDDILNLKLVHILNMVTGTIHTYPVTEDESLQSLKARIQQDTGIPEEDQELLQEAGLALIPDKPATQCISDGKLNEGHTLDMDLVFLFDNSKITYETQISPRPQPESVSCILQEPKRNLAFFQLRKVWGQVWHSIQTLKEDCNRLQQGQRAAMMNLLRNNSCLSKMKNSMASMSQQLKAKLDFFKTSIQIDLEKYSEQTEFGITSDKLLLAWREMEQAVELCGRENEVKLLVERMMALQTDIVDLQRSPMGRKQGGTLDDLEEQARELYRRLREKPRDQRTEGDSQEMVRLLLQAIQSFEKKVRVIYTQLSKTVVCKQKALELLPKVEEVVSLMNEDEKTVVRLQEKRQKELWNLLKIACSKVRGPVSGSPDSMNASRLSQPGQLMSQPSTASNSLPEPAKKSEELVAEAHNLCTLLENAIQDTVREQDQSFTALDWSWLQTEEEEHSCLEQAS
Chain of Leucine-rich repeat serine/threonine-protein kinase 2 (Q5S007 whole entry, the tested form may be a part): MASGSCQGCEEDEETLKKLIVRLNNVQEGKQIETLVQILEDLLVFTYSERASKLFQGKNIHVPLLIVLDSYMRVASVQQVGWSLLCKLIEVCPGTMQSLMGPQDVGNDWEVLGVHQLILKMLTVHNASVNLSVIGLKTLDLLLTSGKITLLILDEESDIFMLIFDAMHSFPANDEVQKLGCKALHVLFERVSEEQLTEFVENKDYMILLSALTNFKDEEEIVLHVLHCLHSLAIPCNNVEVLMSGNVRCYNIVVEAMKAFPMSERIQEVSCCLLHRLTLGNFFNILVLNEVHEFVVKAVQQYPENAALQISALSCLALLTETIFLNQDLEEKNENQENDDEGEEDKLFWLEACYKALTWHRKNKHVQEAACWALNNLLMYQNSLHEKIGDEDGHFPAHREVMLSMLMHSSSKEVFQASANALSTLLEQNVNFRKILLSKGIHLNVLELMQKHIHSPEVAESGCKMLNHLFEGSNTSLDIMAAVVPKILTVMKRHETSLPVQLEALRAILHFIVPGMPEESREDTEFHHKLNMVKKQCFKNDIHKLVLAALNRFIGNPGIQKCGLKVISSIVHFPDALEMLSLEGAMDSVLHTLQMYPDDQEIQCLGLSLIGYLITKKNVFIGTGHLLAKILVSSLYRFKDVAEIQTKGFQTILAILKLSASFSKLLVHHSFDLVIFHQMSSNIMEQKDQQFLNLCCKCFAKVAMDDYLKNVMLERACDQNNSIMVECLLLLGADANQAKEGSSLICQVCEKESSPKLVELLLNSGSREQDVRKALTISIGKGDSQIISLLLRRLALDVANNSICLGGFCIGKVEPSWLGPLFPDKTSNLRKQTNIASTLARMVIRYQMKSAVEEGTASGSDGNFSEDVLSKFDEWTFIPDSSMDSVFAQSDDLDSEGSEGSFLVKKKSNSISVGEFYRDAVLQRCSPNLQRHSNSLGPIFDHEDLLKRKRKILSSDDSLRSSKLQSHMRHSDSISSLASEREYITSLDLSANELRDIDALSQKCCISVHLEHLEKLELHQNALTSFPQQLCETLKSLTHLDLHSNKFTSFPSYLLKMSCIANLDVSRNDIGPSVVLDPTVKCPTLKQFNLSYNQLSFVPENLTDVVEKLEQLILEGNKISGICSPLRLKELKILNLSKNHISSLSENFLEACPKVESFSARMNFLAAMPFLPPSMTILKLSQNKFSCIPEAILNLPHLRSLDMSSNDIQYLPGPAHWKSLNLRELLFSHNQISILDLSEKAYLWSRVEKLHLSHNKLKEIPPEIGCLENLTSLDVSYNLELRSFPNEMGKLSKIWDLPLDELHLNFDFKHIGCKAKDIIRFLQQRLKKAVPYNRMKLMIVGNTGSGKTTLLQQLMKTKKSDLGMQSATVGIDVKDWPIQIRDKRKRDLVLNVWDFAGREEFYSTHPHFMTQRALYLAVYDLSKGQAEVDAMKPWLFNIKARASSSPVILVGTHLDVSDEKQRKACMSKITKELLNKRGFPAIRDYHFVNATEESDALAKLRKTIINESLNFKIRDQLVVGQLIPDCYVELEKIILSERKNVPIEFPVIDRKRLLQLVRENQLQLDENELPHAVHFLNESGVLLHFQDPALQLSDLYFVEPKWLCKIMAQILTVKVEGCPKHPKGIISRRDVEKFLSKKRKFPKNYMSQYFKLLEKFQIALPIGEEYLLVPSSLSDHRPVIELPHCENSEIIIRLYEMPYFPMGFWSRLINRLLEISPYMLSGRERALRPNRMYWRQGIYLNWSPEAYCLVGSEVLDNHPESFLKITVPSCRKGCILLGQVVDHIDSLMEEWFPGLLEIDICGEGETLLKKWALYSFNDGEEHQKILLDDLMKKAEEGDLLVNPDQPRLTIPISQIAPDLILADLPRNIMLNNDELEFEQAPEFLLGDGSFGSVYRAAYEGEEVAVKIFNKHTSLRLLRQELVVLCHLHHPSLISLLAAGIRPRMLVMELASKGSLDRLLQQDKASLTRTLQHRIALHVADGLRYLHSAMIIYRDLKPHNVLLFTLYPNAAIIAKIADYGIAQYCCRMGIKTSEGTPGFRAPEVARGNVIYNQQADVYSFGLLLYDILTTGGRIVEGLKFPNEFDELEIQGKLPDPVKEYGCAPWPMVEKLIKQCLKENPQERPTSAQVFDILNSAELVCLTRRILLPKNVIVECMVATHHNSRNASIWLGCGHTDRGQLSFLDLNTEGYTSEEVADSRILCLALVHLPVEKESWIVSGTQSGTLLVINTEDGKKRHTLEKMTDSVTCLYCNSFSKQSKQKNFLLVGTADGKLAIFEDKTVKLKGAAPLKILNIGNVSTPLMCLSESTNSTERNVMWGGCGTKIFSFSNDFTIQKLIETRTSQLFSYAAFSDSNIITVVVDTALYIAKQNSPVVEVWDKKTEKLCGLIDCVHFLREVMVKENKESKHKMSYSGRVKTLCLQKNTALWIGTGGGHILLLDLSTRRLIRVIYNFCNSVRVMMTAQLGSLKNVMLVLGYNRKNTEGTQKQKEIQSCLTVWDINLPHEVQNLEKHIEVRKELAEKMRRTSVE
Chain of Fibroblast growth factor receptor 1 (Homo sapiens) (P11362 22-822 limits assumed): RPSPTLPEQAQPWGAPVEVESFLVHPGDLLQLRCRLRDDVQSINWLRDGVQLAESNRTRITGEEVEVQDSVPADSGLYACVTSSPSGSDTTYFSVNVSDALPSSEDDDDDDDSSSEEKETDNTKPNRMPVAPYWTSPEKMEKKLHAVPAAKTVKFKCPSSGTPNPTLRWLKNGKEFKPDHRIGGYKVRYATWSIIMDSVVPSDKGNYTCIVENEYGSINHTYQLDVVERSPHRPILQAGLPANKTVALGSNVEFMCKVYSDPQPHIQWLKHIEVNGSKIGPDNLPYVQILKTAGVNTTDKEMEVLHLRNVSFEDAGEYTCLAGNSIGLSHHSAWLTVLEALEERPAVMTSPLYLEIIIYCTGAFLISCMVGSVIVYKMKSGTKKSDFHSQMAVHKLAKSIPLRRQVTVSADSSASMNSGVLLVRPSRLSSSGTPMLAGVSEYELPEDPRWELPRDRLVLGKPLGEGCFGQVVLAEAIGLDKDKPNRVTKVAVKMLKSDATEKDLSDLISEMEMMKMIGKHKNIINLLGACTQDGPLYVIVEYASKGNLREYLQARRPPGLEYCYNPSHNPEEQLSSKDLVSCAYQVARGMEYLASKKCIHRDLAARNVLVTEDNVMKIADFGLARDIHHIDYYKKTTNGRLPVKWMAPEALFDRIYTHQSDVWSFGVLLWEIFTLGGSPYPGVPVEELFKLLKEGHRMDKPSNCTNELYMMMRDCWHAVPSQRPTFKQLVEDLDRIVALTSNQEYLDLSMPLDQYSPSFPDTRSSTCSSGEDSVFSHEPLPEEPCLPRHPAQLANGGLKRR
Chain of Mitogen-activated protein kinase kinase kinase kinase 3 (Homo sapiens) (Q8IVH8 whole entry, the tested form may be a part): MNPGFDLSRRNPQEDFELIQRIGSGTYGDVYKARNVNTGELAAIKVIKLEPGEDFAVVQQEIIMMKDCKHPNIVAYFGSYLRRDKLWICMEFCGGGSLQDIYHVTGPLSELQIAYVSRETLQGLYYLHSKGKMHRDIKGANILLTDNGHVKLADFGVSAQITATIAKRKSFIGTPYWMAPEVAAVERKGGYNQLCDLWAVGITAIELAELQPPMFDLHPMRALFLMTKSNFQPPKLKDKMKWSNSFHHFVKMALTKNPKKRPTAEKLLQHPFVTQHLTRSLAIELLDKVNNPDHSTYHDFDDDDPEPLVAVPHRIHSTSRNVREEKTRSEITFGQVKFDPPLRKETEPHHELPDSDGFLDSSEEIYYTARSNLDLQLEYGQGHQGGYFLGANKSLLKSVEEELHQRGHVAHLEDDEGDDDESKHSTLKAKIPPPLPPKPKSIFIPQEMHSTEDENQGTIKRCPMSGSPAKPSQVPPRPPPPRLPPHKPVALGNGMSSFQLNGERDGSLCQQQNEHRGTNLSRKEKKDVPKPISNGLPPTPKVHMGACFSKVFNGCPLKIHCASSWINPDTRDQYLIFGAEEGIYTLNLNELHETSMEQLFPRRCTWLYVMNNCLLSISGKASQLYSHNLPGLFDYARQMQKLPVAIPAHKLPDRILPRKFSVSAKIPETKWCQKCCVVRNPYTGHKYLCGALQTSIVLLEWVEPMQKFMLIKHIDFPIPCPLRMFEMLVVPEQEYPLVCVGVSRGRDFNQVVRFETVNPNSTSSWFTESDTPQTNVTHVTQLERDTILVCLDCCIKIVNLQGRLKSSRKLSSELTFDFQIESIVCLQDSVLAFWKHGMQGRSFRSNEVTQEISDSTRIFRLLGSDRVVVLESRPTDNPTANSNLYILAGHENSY

Row | SMILES | Activity [1] [%] | Activity [2] [%] | IC50 (Aurora kinase A) [nM] | Activity [3] [%] | Activity [4] [%] | Activity [5] [%] | Activity [6] [%] | Activity [7] [%] | Activity [8] [%] | Activity [9] [%] | Activity [10] [%] | Activity [11] [%] | Activity [12] [%] | Activity [13] [%] | Activity [14] [%] | Activity (HEK293) [%] | Activity [15] [%] | Activity [16] [%] | Activity [17] [%] | Activity [18] [%] | further results
1 | CCC(=O)Nc1ccc(C(=O)Nc2ccc(Nc3ncc4c(n3)N(C)c3ccc(C)cc3C(=O)N4C)cc2)cc1 | 95 | 79 | 52 | 70 | 79 | 85 | 97 | 94 | 82 | 99 | 100 | 72 | 100 | 78 | 87 | 68 | 90 | 79 | 98 | 72 | Activity [19]: 80%; Activity [20]: 65%
2 | C=CC(=O)Nc1ccc(C(=O)Nc2ccc(Nc3ncc4c(n3)N(C)c3ccc(C)cc3C(=O)N4C)cc2)cc1 | 97 | 97 | 44 | 100 | 95 | 78 | 100 | 100 | 84 | 94 | 88 | 78 | 100 | 89 | 100 | 94 | 100 | 97 | 100 | 85 | Activity [19]: 90%; Activity [20]: 92%
